In series [1] the test system is Human immunodeficiency virus 1. The series can be described thus: Antiviral activity against HIV1 NL4-3 infected in human MT4 cells assessed as inhibition of viral replication after 4 days by p24 antigen based ELISA assay. In kind it is functional, organism-based. The settings on record: Human immunodeficiency virus 1, NL4-3, MT4, 96 h.
Series [2] concerns MT4. Put plainly: Cytotoxicity against human MT4 cells after 4 days. It is filed as cell-based. The settings on record: MT4, 96 h. In short, it runs like this: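 Mock-infected MT-4 cells were used. IC50 is the concentration giving 50% inhibition of cell growth. Values are averages of at least two separate experiments.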
A short description of series [3]: Therapeutic index, ratio of IC50 for human MT4 cells to EC50 for HIV1 NL4-3. As to conditions: read-out: TI. In kind it is cell-based. In short, it runs like this: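 TI was calculated as IC50 (growth inhibition of mock-infected MT-4 cells) divided by EC50 (inhibition of HIV-1 NL4-3 replication in MT-4 cells). Both inputs are averages of at least two separate experiments.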

pEC50, pIC50: −log10 of the molar value. A value given as a limit tells only on which side of the number the result lay.

`C=C(C)[C@@H]1CC[C@]2(COC(=O)CC(C)(C)C(=O)OC[C@H]3O[C@@H](n4cc(C)c(=O)[nH]c4=O)C[C@@H]3N=[N+]=[N-])CC[C@]3(C)[C@H](CC[C@@H]4[C@@]5(C)CC[C@H](OC(=O)CC(C)(C)C(=O)O)C(C)(C)[C@@H]5CC[C@]43C)[C@@H]12`: the pEC50 (as a rule, −log10 of the EC50, conventionally taken in molar units) in series [1] is 7.01. Also, the pIC50 – broadly, −log10 of the IC50, conventionally taken in molar units – in series [2] is 5.15. In series [3], the selectivity ratio was found to be 71.
Taken in the same sequence, the figures for `C=C(C)[C@@H]1CC[C@]2(COC(=O)CC(C)(C)CC(=O)OC[C@H]3O[C@@H](n4cc(C)c(=O)[nH]c4=O)C[C@@H]3N=[N+]=[N-])CC[C@]3(C)[C@H](CC[C@@H]4[C@@]5(C)CC[C@H](OC(=O)CC(C)(C)C(=O)O)C(C)(C)[C@@H]5CC[C@]43C)[C@@H]12` were 7.20, 5.09 and 129.
`Cc1cn([C@H]2C[C@H](N=[N+]=[N-])[C@@H](CO)O2)c(=O)[nH]c1=O` [ZIDOVUDINE]: the pIC50 in series [2] is less than 4.43.
On to `Cc1cn([C@H]2C[C@H](N=[N+]=[N-])[C@@H](COC(=O)C(C)(C)CC(=O)OC[C@]34CC[C@@H](C(C)C)[C@@H]3[C@H]3CC[C@@H]5[C@@]6(C)CC[C@H](OC(=O)CC(C)(C)C(=O)O)C(C)(C)[C@@H]6CC[C@@]5(C)[C@]3(C)CC4)O2)c(=O)[nH]c1=O`, for which, in series [1], the pEC50 was 7.06. The pIC50 in series [2] was 5.05. Besides, the selectivity ratio in series [3] was 103.
In the same order, the values of `C=C(C)[C@@H]1CC[C@]2(COC(=O)CC(C)(C)CC(=O)OC[C@H]3O[C@@H](n4cc(C)c(=O)[nH]c4=O)C[C@@H]3N=[N+]=[N-])CC[C@]3(C)[C@H](CC[C@@H]4[C@@]5(C)CC[C@H](OC(=O)CC(C)(C)CC(=O)O)C(C)(C)[C@@H]5CC[C@]43C)[C@@H]12` are 6.74, 5.11 and 43.
Taken in the same sequence, the figures for `C=C(C)[C@@H]1CC[C@]2(COC(=O)CCCC(=O)OC[C@H]3O[C@@H](n4cc(C)c(=O)[nH]c4=O)C[C@@H]3N=[N+]=[N-])CC[C@]3(C)[C@H](CC[C@@H]4[C@@]5(C)CC[C@H](OC(=O)CC(C)(C)C(=O)O)C(C)(C)[C@@H]5CC[C@]43C)[C@@H]12` were 7.22, 5.06 and 145.
For the compound `Cc1cn([C@H]2C[C@H](N=[N+]=[N-])[C@@H](COC(=O)CC(C)(C)CC(=O)OC[C@]34CC[C@@H](C(C)C)[C@@H]3[C@H]3CC[C@@H]5[C@@]6(C)CC[C@H](OC(=O)CC(C)(C)C(=O)O)C(C)(C)[C@@H]6CC[C@@]5(C)[C@]3(C)CC4)O2)c(=O)[nH]c1=O`, in series [1], the pEC50 was 6.54. Besides, the pIC50 in series [2] is 5.05. Besides, the selectivity ratio in series [3] is 31.
With `Cc1cn([C@H]2C[C@H](N=[N+]=[N-])C(COC(=O)CCCC(=O)OC[C@]34CC[C@@H](C(C)C)[C@@H]3[C@H]3CC[C@@H]5[C@@]6(C)CC[C@H](OC(=O)CCCC(=O)O)C(C)(C)[C@@H]6CC[C@@]5(C)[C@]3(C)CC4)O2)c(=O)[nH]c1=O` (some centres not stated), the pEC50 in series [1] was 7.03. In series [2], this compound had a pIC50 of 5.05. Moreover, in series [3], the selectivity ratio turned out to be 97.
In the case of `Cc1cn([C@H]2C[C@H](N=[N+]=[N-])C(COC(=O)CC(C)(C)CC(=O)OC[C@]34CC[C@@H](C(C)C)[C@@H]3[C@H]3CC[C@@H]5[C@@]6(C)CC[C@H](OC(=O)CCCC(=O)O)C(C)(C)[C@@H]6CC[C@@]5(C)[C@]3(C)CC4)O2)c(=O)[nH]c1=O` (some centres not stated), in series [1], the negative-log EC50 (pEC50) was 5.92. Further, in series [2], the pIC50 is 5.07. Besides, in series [3], the selectivity ratio is 7.
For the compound `Cc1cn([C@H]2C[C@H](N=[N+]=[N-])[C@@H](COC(=O)CC(C)(C)C(=O)OC[C@]34CC[C@@H](C(C)C)[C@@H]3[C@H]3CC[C@@H]5[C@@]6(C)CC[C@H](OC(=O)CC(C)(C)C(=O)O)C(C)(C)[C@@H]6CC[C@@]5(C)[C@]3(C)CC4)O2)c(=O)[nH]c1=O`, the pEC50 in series [1] was 7.25. In addition, in series [2], the pIC50 was 5.11. For the same compound, in series [3], the selectivity ratio came to 138.
In the same order, the values of `C=C(C)[C@@H]1CC[C@]2(C(=O)O)CC[C@]3(C)[C@H](CC[C@@H]4[C@@]5(C)CC[C@H](OC(=O)CC(C)(C)C(=O)O)C(C)(C)[C@@H]5CC[C@]43C)[C@@H]12` [BEVIRIMAT] are 7.02, less than 5.30 and greater than 52.
For `C=C(C)[C@@H]1CC[C@]2(COC(=O)CCCC(=O)O)CC[C@]3(C)[C@H](CC[C@@H]4[C@@]5(C)CC[C@H](OC(=O)CC(C)(C)C(=O)O)C(C)(C)[C@@H]5CC[C@]43C)[C@@H]12`, in series [1], the pEC50 was 6.51. The same compound showed a pIC50 in series [2] of less than 4.33. For the same compound, in series [3], the selectivity ratio is greater than 47.
Taken in the same sequence, the figures for `C=C(C)[C@@H]1CC[C@]2(COC(=O)C(C)(C)CC(=O)OC[C@H]3O[C@@H](n4cc(C)c(=O)[nH]c4=O)C[C@@H]3N=[N+]=[N-])CC[C@]3(C)[C@H](CC[C@@H]4[C@@]5(C)CC[C@H](OC(=O)CC(C)(C)C(=O)O)C(C)(C)[C@@H]5CC[C@]43C)[C@@H]12` were 7.40, 5.27 and 135.
For the compound `Cc1cn([C@H]2C[C@H](N=[N+]=[N-])[C@@H](COC(=O)C(C)(C)CC(=O)OC[C@]34CC[C@@H](C(C)C)[C@@H]3[C@H]3CC[C@@H]5[C@@]6(C)CC[C@H](OC(=O)CCCC(=O)O)C(C)(C)[C@@H]6CC[C@@]5(C)[C@]3(C)CC4)O2)c(=O)[nH]c1=O`, in series [1], the pEC50 was 6.59. In addition, the pIC50 in series [2] is 5.14. In series [3], the selectivity ratio is 28.
Take `C=C(C)[C@@H]1CC[C@]2(COC(=O)CCC(=O)OC[C@H]3O[C@@H](n4cc(C)c(=O)[nH]c4=O)C[C@@H]3N=[N+]=[N-])CC[C@]3(C)[C@H](CC[C@@H]4[C@@]5(C)CC[C@H](OC(=O)CC(C)(C)C(=O)O)C(C)(C)[C@@H]5CC[C@]43C)[C@@H]12`: the pEC50 in series [1] is 7.35. This compound gave a pIC50 in series [2] of 5.15. Besides, the selectivity ratio in series [3] amounted to 158.
In the same order, the values of `Cc1cn([C@H]2C[C@H](N=[N+]=[N-])C(COC(=O)CC(C)(C)CC(=O)OC[C@]34CC[C@@H](C(C)C)[C@@H]3[C@H]3CC[C@@H]5[C@@]6(C)CC[C@H](OC(=O)CC(C)(C)CC(=O)O)C(C)(C)[C@@H]6CC[C@@]5(C)[C@]3(C)CC4)O2)c(=O)[nH]c1=O` (some centres not stated) are 6.44, 5.01 and 27.
Taken in the same sequence, the figures for `Cc1cn([C@H]2C[C@H](N=[N+]=[N-])[C@@H](COC(=O)CC(C)(C)C(=O)OC[C@]34CC[C@@H](C(C)C)[C@@H]3[C@H]3CC[C@@H]5[C@@]6(C)CC[C@H](OC(=O)CCCC(=O)O)C(C)(C)[C@@H]6CC[C@@]5(C)[C@]3(C)CC4)O2)c(=O)[nH]c1=O` were 7.14, 5.10 and 110.
In the same order, the values of `C=C(C)[C@@H]1CC[C@]2(COC(=O)CCC(=O)O)CC[C@]3(C)[C@H](CC[C@@H]4[C@@]5(C)CC[C@H](OC(=O)CC(C)(C)C(=O)O)C(C)(C)[C@@H]5CC[C@]43C)[C@@H]12` are 6.74, 4.95 and 63.
